Published values collected from several papers.
Protocols differ between the studies behind these lines.
INSR: Insulin receptor (INSR, Homo sapiens, UniProt P06213)
INSR phosphorylated: Insulin receptor, phosphorylated (INSR, Homo sapiens, UniProt P06213)

CN1CC(Oc2cnc(C#N)cc2-c2ccn3nc(NC(=O)C4CC4)cc3c2)C1
inhibition (INSR; enzyme activity, inhibitor; 1 µM): -2%

CNCc1ccc(-c2cc(-c3nc(-c4ccc(S(=O)(=O)C(C)C)cc4)cnc3N)on2)cc1
inhibition (INSR; enzyme activity, inhibitor; 0.4 µM): 0%

CS(=O)(=O)Nc1cccc(-c2csc(NC(=O)CSc3nc4nccnc4c(=O)n3CCc3ccccc3)n2)c1
inhibition (INSR; enzyme activity, inhibitor; 10 µM): 1%

FC(F)(F)c1ccc2c(c1)nc(-c1cccnc1)n2C1CC1
remaining binding (INSR; cell-free assay, competition with immobilised ligand; 1 µM): 100%

COc1cc2ncnc(Nc3ccc(Oc4ccccc4)c(C)c3C)c2cc1OC
inhibition (INSR; enzyme activity, inhibitor; 1 µM): 5%

CCC(=N\O)/C(C)=C/c1ccc(F)cc1
remaining binding (INSR; cell-free assay, competition with immobilised ligand; 1 µM): 100%

C[C@@H]1CCN(C(=O)CC#N)C[C@@H]1N(C)c1ncnc2[nH]ccc12
remaining signal (INSR; cell-free assay; 0.5 µM): 101%

CSc1nc(C)c(-c2ccnc(Nc3ccc(N4CCOCC4)cc3)c2)[nH]1
inhibition (INSR; cell-free assay, inhibitor; 10 µM): -1.8%

C[C@H](NC(=O)c1cnc2n1[C@](C)(Cc1ccc(C#N)cc1)C(=O)N2c1cc(Cl)c(F)c(Cl)c1)C(=O)NC1(c2ccccn2)CC1
remaining binding (INSR; cell-free assay, competition with immobilised ligand; 1 µM): 100%

Cc1cc(NC(=O)c2cccc3cc(-c4cccc5[nH]nc(N)c45)ccc23)ccc1F
activity vs control (INSR phosphorylated; enzyme activity, inhibitor; 0.1 µM): 91%

CC/C(=N\NC(=O)NCc1cccc(O)c1)c1ccc(O)c(C)c1O
inhibition (INSR; enzyme activity, inhibitor; 0.1 µM): 0.1%

CC(C)(O)c1cncc(-c2nc3ccc(F)cc3n2C2CC2)c1
remaining binding (INSR; cell-free assay, competition with immobilised ligand; 1 µM): 100%

Cc1ccc(NC(=O)c2ccc(C)c(C(F)(F)F)c2)cc1C#Cc1nn(C2CCC(O)CC2)c2ncnc(N)c12 (centres unmarked)
remaining signal (INSR; cell-free assay; 10 µM): 97%

N#CC1(c2ccccn2)CCN(Cc2cc(C(=O)N3CCCC3)c(=O)n3ccccc23)CC1
remaining binding (INSR; cell-free assay, competition with immobilised ligand; 1 µM): 88%

Cc1ccc(C(=O)NCc2ccsc2)cc1C#Cc1cn(C(C)C)c2ncnc(N)c12
activity vs control (INSR phosphorylated; enzyme activity, inhibitor; 1 µM): 95%

O=C(NCc1ncc(C(F)(F)F)cc1Cl)c1ccc2c(c1)C1(CCS(=O)(=O)CC1)[C@@H](C1CC1)N2S(=O)(=O)c1ccc(F)cc1
remaining binding (INSR; cell-free assay, competition with immobilised ligand; 1 µM): 100%

Cc1ccc(Nc2nccc(N(C)c3ccc4c(C)n(C)nc4c3)n2)cc1S(N)(=O)=O
inhibition (INSR; enzyme activity, inhibitor; 10 µM): 27%

CN(c1ncccc1CNc1nc(Nc2ccc3c(c2)CC(=O)N3)ncc1C(F)(F)F)S(C)(=O)=O
inhibition (INSR; enzyme activity, inhibitor; 1 µM): 57.2%

O=C1CCc2cc(Nc3cc(OC4CCOCC4)c([N+](=O)[O-])cc3Cl)ccc2N1
remaining binding (INSR; cell-free assay, competition with immobilised ligand; 1 µM): 93%

CNC(=O)c1cc(Oc2ccc(NC(=O)Nc3ccc(Cl)c(C(F)(F)F)c3)cc2)ccn1
inhibition (INSR; enzyme activity, inhibitor; 0.3 µM): 3%

Cc1ccc(C(=O)Nc2ccc(CN3CCN(C)CC3)c(C(F)(F)F)c2)cc1C#Cc1cnc2cccnn12
remaining signal (INSR; cell-free assay; 23.5 nM): 85%

N#CCCc1ccc2c(c1)-c1[nH]c3ccc([N+](=O)[O-])cc3c1CC(=O)N2
remaining signal (INSR; cell-free assay; 0.5 µM): 94.1%

CN(C)C1CCN(CC#Cc2nn(C3CCCC3)c3nc(NCc4ccccc4)ncc23)C1 (centres unmarked)
inhibition (INSR; enzyme activity, inhibitor, FRET; 0.1 µM): 7%
